Screening data (PubChem BioAssay)
Hits are enriched below; roughly 3.7% of the tested compounds scored in any of these assays.
MDM2 E3 inh – MDM2-luciferase reporter signal enhancers, primary screen, MDM2 E3 ligase inhibitor project, cell-based, luminescence, 1536-well; E3 ubiquitin-protein ligase Mdm2 (Homo sapiens), Q00987; cell-based MDM2 ubiquitination luciferase reporter, 2 h; 0 = plate control, 100 = twice control, blank-subtracted; signal enhancement, % at 5 µM; actives 0.11% (n = 210,000);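 active = signal enhancement of 30% or more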;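 also: luminescence tracks abundance of the self-degrading MDM2-luciferase fusion protein; higher signal means inhibition of MDM2 E3 ligase activity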
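test system = mammalian cells stably expressing self-ubiquitinating, self-degrading MDM2 E3–luciferase fusion | quantity = 2000 cells/well | incubation = cell settling 4 h, compound treatment 2 h, both 37 °C | signal = luminescence with SteadyLite reagent, 15 min at room temperature | evaluation = % enhancement relative to plate controls after blank subtraction | benchmarks = plate controls and plate blanks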
Cl transport mod – KCC2 cotransporter modulators, thallium flux, primary screen, cell-based, HEK293 KCC2, FluoZin-2 fluorescence, MLSMR; actives 2.2% (n = 190,000); Solute carrier family 12 member 5 (Homo sapiens), Q9H2X9; KCC2 cells, thallium flux FluoZin-2 fluorescence; B-score of Tl+ flux slope (higher = more flux/activation; lower = inhibition) at 10 µM;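 active = thallium flux slope and its plate-corrected score both differing from the plate sample mean at a set confidence after two filtering rounds, in either direction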;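 also: slope of fluorescence scaled to starting intensity during 10 to 20 s after thallium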
Arbovirus inh – antivirals against arbovirus infection, primary screen, cell-based, full library, 10K replicate subset | arbovirus infection cell-based antiviral screen | inhibition, % at 10 µM | actives 0.37% (n = 200,000); in the data active = inhibition above about 30%
ROMK primary – ROMK potassium channel modulators, primary screen, cell-based, thallium flux, MLSMR library | ATP-sensitive inward rectifier potassium channel 1 (Homo sapiens), P48048 | Tet-inducible ROMK, thallium flux fluorescence; actives lie on both sides | B-score at 10 µM | actives 2% (n = 130,000);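 active = signal ratio slope over the read window, or its plate-corrected B-score, at least 3 SD from the plate mean, either direction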;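 also: B-score of the F/F0 ratio slope over 7 to 12 s after thallium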
Target sequence (P48048 whole entry, looked up): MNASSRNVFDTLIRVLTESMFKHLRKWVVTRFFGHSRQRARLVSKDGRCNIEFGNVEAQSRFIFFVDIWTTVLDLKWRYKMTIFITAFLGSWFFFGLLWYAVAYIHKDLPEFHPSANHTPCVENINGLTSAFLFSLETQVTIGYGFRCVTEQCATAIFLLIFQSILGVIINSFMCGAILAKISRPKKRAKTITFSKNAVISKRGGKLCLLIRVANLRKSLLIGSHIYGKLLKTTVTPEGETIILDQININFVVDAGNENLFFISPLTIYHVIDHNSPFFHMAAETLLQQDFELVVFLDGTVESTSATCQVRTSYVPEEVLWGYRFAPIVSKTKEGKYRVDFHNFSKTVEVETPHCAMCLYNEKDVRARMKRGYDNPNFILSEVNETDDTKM
m-calpain inh – inhibitors of pig calpain II, primary screen, biochemical, fluorogenic peptide substrate, 1536-well; purified calpain II, 30 min; inhibition, % at 16 µM; actives 0.37% (n = 220,000);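 active = inhibition above about 50%, limit read from the data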
PKD1 inh – inhibitors of human PKD1 kinase, biochemical, fluorescence polarization; PKD1 kinase fluorescence polarization assay; inhibition, % (concentration not given with the values); actives 0.056% (n = 200,000); AID 797, 2007; in the data active = inhibition above about 50%
* marks the source's active call; other numbers are inactive results; i = inactive; x = not tested or not shown.

SMILES | MDM2 E3 inh | Cl transport mod | Arbovirus inh | ROMK primary | m-calpain inh | PKD1 inh
CC1CCCN(S(=O)(=O)c2ccc(C(=O)Nc3nnc(-c4ccccc4Cl)o3)cc2)C1 (stereo unspecified) | -5 | 21* | -9 | x | -23 | 1
C=CCN=C1S/C(=C/c2cccc([N+](=O)[O-])c2)C(=O)N1CC=C | 4 | 0.59 | x | x | 11 | x
CCCCNC(=S)NC(=O)c1ccccc1Br | x | 35* | -7 | -0.42 | 24 | -9
O=C(NNC(=S)Nc1ccc(OC(F)F)cc1)c1cc2c(s1)CCCC2 | -2 | 0.42 | -1 | x | -17 | 1
O=C(O)CCc1ccc(-c2ccc(Br)cc2)n1CC(=O)O | 34* | 0.57 | 5 | x | 8 | 2
CCNC(=S)N/N=C(\C)c1ccc(Cl)s1 | 5 | 19* | -11 | x | 12 | -4
O=C(Nc1scc(-c2cccs2)c1C(=O)O)c1cccs1 | -12 | x | 50* | -0.82 | -16 | -7
Cc1ccc(OC(C)C(=O)N(Cc2cccs2)C2CCS(=O)(=O)C2)cc1C (stereo unspecified) | -3 | -0.67 | x | x | 4 | x
Cc1ccc(C2C3CN(C(C)C)CC=C3C(C#N)=C(N)C2(C#N)C#N)cc1 (stereo unspecified) | 0 | x | 3 | -4.3* | -186 | x
N#CCCN(Cc1ccccc1)C(=O)Nc1ccc2c(c1)CCO2 | -1 | 0.017 | x | 0.22 | 13 | x
CN(C)C(=O)COC(=O)c1ccccc1Nc1ccc(SC(F)F)cc1 | -5 | -0.52 | 33* | x | 2 | -7
CN(C)c1c(F)cc(-c2nn[nH]n2)cc1F | -14 | x | x | x | -13 | x
O=C(O)CCCCCCNS(=O)(=O)c1ccccc1 | 5 | 0.3 | 1 | -0.25 | -9 | -4
Cc1ccc(-c2nc(CSCC(=O)N3CCN(c4ccccn4)CC3)c(C)o2)cc1 | -6 | -1.7 | 7 | x | -1 | -10
COc1ccc(N(C(=O)c2ccco2)S(=O)(=O)c2cc(Cl)c(Cl)cc2Cl)cc1 | -5 | -0.15 | -25 | 0.56 | 54* | 3
N#Cc1c(NC(=O)c2cccc(S(=O)(=O)Nc3ccc(C(=O)O)cc3)c2)sc2c1CCCC2 | -5 | -2.9 | x | x | 52* | x
COc1ccccc1NC(=O)C/C(C)=N/NC(=O)COc1c(Br)cc(Br)cc1OC | 6 | -0.028 | -10 | -0.12 | -36 | 0
Cc1ccc(Cn2cccc2/C=C2/C(=N)N3C=CSC3=NC2=O)cc1 | -46 | 2.2 | -6 | 0.026 | 17 | 6
CCN1CCc2c(sc3c2c(NCc2ccco2)nc2nnnn23)C1 | -14 | -0.48 | 33* | -2.6 | -70 | -2
O=C(c1nn2c(C(F)(F)F)cc(-c3cccs3)nc2c1Br)N1CCCc2ccccc21 | -5 | -1.8 | -15 | 0.72 | -40 | -2
COc1cc(/C=C2\COC/C(=C\c3cc(OC)c(OC)c(OC)c3)C2=O)cc(OC)c1OC | 69* | 0.59 | x | x | -4 | x
Cc1sc2ncnc(N3CCN(c4ncccn4)CC3)c2c1C | -4 | x | 0 | -1.5 | 25 | -3
CC(C)c1ccc2c(c1)C1(NN=C(c3ccccc3)S1)C(=O)N2 (stereo unspecified) | 45* | 0.0027 | -34 | -1.3 | -19 | 2
COC(=O)C1=NN(C(=O)c2cccc(Cl)c2)C(O)(C(C)(C)C)C1 (stereo unspecified) | -2 | 51* | -1 | 2.6* | 3 | -18
COCc1nc2ccccc2n1Cc1ccc(Br)cc1 | -4 | 0.9 | -1 | x | 57* | -4
SMILES | MDM2 E3 inh | Cl transport mod | Arbovirus inh | ROMK primary | m-calpain inh | PKD1 inh
COC(=O)CCN(C(=O)c1ccc([N+](=O)[O-])cc1)c1ccccn1 | -15 | 0.37 | x | 0.62 | 2 | x
Cc1ccccc1C(=O)NC(=S)NCCc1ccccc1 | -1 | 8.3* | 4 | -1.7 | 5 | 0
O=C(CN1C(=O)CSC1=O)c1ccccc1 | -13 | -0.33 | -2 | 0.29 | -15 | -15
Cc1occc1-c1nnc(SCC(=O)N2CCOCC2)n1CC(C)C | -6 | x | 13 | x | 9 | -9
O=C(NNC(=S)Nc1cccc(C(F)(F)F)c1)c1ccccc1Cl | -10 | 1.3 | -15 | x | -21 | -13
Oc1ccc(Br)cc1-c1nc2cnccn2c1NC1CCCC1 | -16 | 1.1 | 62* | -1.2 | x | 2
CCC1CCCCN1CCCn1c(=S)[nH]c2ccccc2c1=O (stereo unspecified) | -29 | 9.2* | 8 | -0.12 | 18 | -6
CCc1cc2ccc(C)cc2nc1SCC(=O)N1CCN(C(=O)c2ccco2)CC1 | -16 | x | 3 | -1.9 | 3 | 1
Cc1nn2cc(-c3ccc(Cl)cc3)nc2s1 | -27 | x | 2 | x | 26 | -12
COc1ccc2nc(SCC(=O)/C(C#N)=C(\C)N)[nH]c2c1 | 9 | 0.071 | 8 | x | -2 | -8
COc1ccccc1C(=O)Nc1ccc2c(c1)nc(CCNC(C)=O)n2C | -11 | 0.16 | -4 | 0.37 | 13 | -1
CC(C)Sc1nsc2nc(=O)c(/C=C3\C=Nc4ccccc43)c(N)n12 | -2 | -1.7 | 34* | 1 | -28 | -3
O=[N+]([O-])c1cccc(/C=N\N=C2c3ccccc3-c3ccccc32)c1O | -19 | 0.43 | 40* | 0.79 | 61* | -10
CCCc1cc(C(=O)Nc2cccc(Cl)c2)no1 | -16 | -0.97 | 1 | x | 17 | -8
CC1CCc2c(sc(NS(=O)(=O)c3ccccc3)c2C(=O)OC(C)C)C1 (stereo unspecified) | x | 10* | 1 | 0.088 | -37 | -2
CC1CN(Cc2nc3c(c(=O)n(C)c(=O)n3C)n2Cc2ccc(Cl)cc2)CC(C)O1 (stereo unspecified) | x | x | 1 | x | x | x
COc1ccc(-c2nc(NC(=O)CCNC(=O)c3ccco3)sc2C)cc1 | -13 | -0.32 | 16 | -2.4 | 52* | -3
Cc1ccc(C)c(NC(=S)Nc2ncccc2C)c1 | 0 | 0.43 | 7 | -0.7 | -9 | -4
O=C(Cc1ccccc1)NC(=S)Nc1cccc(C(F)(F)F)c1 | 21 | 6* | 4 | x | 4 | 2
CN(C(=S)NC(=O)CCCOc1ccc(Cl)cc1Cl)c1ccccc1 | -10 | 39* | -6 | 0.3 | 15 | -5
CC(C)(CO)CNC(=O)CC1C(=O)NCCN1CC(c1ccccc1)c1ccccc1 (stereo unspecified) | -19 | -0.047 | 32* | -0.29 | 8 | -3
CCCCNC(=O)CSc1nc2ccc(N3CCOCC3)cc2c(=O)n1CCc1ccccc1 | -21 | 2.2 | 1 | x | -161 | -5
